Results on 2 compounds are retold here after ChEMBL document CHEMBL1165996, “Terpenoids from Salvia trijuga” (J Nat Prod, 2010).

What is called IC50 is the concentration at which inhibition is half-maximal.

Holding throughout (format): functional, cell-based
The test system of one assay is SW480. Kind of assay: Cytotoxicity against human SW480 cells after 48 hrs by MTT assay. The following applies: SW480, 48 h. Put shortly: (§1)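 Cells seeded in 96-well plates 12 h before dosing, then continuously exposed to a range of compound concentrations for 48 h. MTT added for a further 4 h, then 20% SDS added and left 12 h at room temperature. OD read at 595 nm. IC50 calculated by the Reed and Muench method.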
(Tetrazolium dyes change colour on reduction, which living cells bring about.)

The test system of another assay is HL-60. In words: Cytotoxicity against human HL60 cells after 48 hrs by MTT assay. The following applies: HL-60, 48 h. Put shortly:
as §1

The next assay relates to MCF7. Kind of assay: Cytotoxicity against human MCF7 cells after 48 hrs by MTT assay. The note with it: MCF7, 48 h. Put shortly: as §1
In a further assay the test system is SMMC-7721. Kind of assay: Cytotoxicity against human SMMC7721 cells after 48 hrs by MTT assay. The note with it: SMMC-7721, 48 h. Put shortly:
as §1

A further assay concerns A549. In words: Cytotoxicity against human A549 cells after 48 hrs by MTT assay. The following applies: A549, 48 h. The essentials:
as §1

As for `C[C@@H]1CC[C@]2(C(=O)O)CC[C@]3(C)C(=CC[C@@H]4[C@@]5(C)C(CO)=CC(C)(C)[C@@H]5CC[C@]43C)[C@@H]2[C@]1(C)O` [HYPTASIENIC ACID], the IC50 was 10.9 µM in the assay with SW480; 15.5 µM in the assay on HL-60; above 40 µM in the assay on MCF7; 21 µM in the assay with SMMC-7721; 24.7 µM in the assay with A549.
For `C/C=C(\C)C(=O)O[C@@H]1C/C(C)=C/CC[C@@]2(C)O[C@@H]2[C@@H](OC(=O)C(C)C(C)OC(C)=O)[C@H]1C(C)C` (stereo not given in full) [TRIJUGIN I] the same measures were 24.9 µM, 17.1 µM, above 40 µM, 34 µM and above 40 µM.
